Source: PubChem (Broad Institute)
This is a sample that favours compounds with a hit; in the whole collection about 2.6% have one here.
rRNA inh HTS: selective bacterial rRNA inhibition in E. coli; E. coli WT GFP vs humanized-ribosome RFP mutants, fluorescence, 24 h; hits give low values; DMSO median 0, no signal -100; GFP signal change (wild-type ribosome), % (test concentration not listed); 350,000 compounds, 1.6% hits; AID 720706;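 active = significant combined selectivity score with lowered wild-type GFP, culture density cut under 30%, mutant RFP and density less affected; inactive = any of these conditions unmet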
dFosB act-1: mouse delta FosB homodimer activation. P13346. purified delta FosB, TAMRA-CDK5 oligo fluorescence polarization; percent of positive-control signal above neutral wells. activation, % at 25 µM. 340,000 compounds, 0.99% hits. AID 493131;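 active = mean activation above about 17%, with every replicate also reaching it, limit read from the data, passing the limit was not always enough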
SR-BI HDL uptake: inhibitors of mouse SR-BI mediated HDL lipid uptake; Q61009; inhibition, % at 12.5 µM; ldlA[mSR-BI] CHO cells, DiI-HDL uptake fluorescence, 3 h; AID 488896; 320,000 compounds, 0.96% hits;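 active = mean replicate inhibition of at least 70% and a set share of replicates each scoring 70 or more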;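 note: 0% = median of neutral control wells and 100% = median of positive control wells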
Target sequence (Q61009 whole entry, looked up): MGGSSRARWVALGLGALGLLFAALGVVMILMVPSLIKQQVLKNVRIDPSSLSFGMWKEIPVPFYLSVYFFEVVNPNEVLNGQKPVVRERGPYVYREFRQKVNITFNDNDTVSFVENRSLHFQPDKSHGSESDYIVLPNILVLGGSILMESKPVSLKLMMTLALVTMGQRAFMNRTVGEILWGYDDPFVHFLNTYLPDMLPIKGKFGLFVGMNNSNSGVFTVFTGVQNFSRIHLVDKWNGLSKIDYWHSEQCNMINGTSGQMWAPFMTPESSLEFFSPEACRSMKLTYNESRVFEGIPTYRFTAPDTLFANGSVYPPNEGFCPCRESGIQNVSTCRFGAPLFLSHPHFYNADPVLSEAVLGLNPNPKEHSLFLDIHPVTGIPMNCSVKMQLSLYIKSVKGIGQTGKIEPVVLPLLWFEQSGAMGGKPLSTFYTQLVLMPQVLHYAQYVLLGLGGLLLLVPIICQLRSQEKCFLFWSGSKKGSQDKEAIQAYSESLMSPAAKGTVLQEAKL
PvdQ acylase: P. aeruginosa PvdQ acylase inhibition; inhibition, % at 10 µM; purified PvdQ acylase, fluorescence plate reader; 340,000 compounds, 0.063% hits; in the data active = inhibition above about 30%, passing the limit was not always enough;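 note: 0% = vehicle neutral wells and 100% = reference inhibitor wells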
SR-BI uptake up: SR-BI HDL lipid transfer activation | AID 504775 | 320,000 compounds, 0.096% hits | CHO ldlA[mSR-BI] cells, DiI-HDL uptake fluorescence, 3 h; 100 = double the neutral-control signal | activation, % at 12.5 µM;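 active = mean replicate activation of at least 60% and every replicate at or above 60%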;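 note: 0% = median plate neutral-control signal and 100% = twice that signal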
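Test system: SR-BI-overexpressing, LDLR-lacking CHO cells; Medium: Ham's F12 with 0.5% BSA, HEPES 25 mM, pH 7.4; Schedule: 3 h, 37 °C; Technique: bottom-read fluorescence, 550/595 nm.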
XiGFP reactiv: X-chromosome reactivation activator; XiGFP mouse fibroblasts, % GFP-positive cells imaging, 3 d; cells co-treated with 5-aza-dC sensitizer; scaled so ellipticine positive control = 100%; activation, % at 7.58 µM; 360,000 compounds, 0.055% hits; AID 743238;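 active = mean normalized replicate activation at least 10% and every replicate at or above 10%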;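 note: 0% = median of on-plate neutral control wells and 100% = ellipticine 6 µM median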
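Schedule: 3 d treatment, 15 min room-temperature fixation; system: 68-5-11 XiGFP fibroblast line; buffer or medium: DMEM plus 5-aza-dC sensitizer; control set: ellipticine 6 µM positive control; compound: one concentration, pinned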
dFosB act-2: enhances mouse delta FosB homodimer binding to DNA; shares compounds with dFosB act-1; 2,400 tested, under 10 active; activation, % at 24.9 µM; AID 588690; purified delta FosB, TAMRA-CDK5 oligo fluorescence polarization; normalised: neutral wells 0, positive control 100;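 active = highest replicate activation at or above 34% and every replicate reaching that threshold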;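 note: higher polarization means more probe DNA bound by delta FosB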
* hit, by the source's call; / = no result given.

SMILES	rRNA inh HTS	dFosB act-1	SR-BI HDL uptake	PvdQ acylase	SR-BI uptake up	XiGFP reactiv	dFosB act-2
Cn1c(=O)[nH]c(=O)c2c1nc(N1CCCCC1)n2CC(O)COc1ccccc1 (stereo not given)	16	2	-12	7	12	0	/
CC(S(=O)(=O)c1ccccc1)S(=O)(=O)c1ccccc1	1	/	/	/	/	0	/
O=C(NCc1ccccc1)Nc1cc(Cl)ccc1Cl	6	40*	-1	6	1	0	2
Nc1nonc1-n1nnc(C(=O)N/N=C/c2ccc3c(c2)OCO3)c1-c1ccccc1	3	18*	50	-9	-50	0	1
Nc1nonc1-n1nnc(C(=O)N/N=C/c2ccc(F)cc2)c1-c1cccs1	-4	55*	53	-11	-53	0	-3
CN(C)c1nc(NCc2ccccc2)nc(N/N=C/c2ccc3c(c2)OCO3)n1	/	58*	-7	-5	7	0	2
CCCCN(CCCNC(=O)Cn1nc(CC)n2c(cc3sc(C)cc32)c1=O)Cc1ccccc1	4	35*	0	-6	0	0	1
N#Cc1cccc(C#N)c1Oc1ccc(S(=O)(=O)Nc2ccccc2)cc1	/	-3	-7	-10	7	0	/
COc1ccc(S(=O)(=O)N2CCCC(C(=O)N3CCCC3)C2)cc1OC (stereo not given)	3	-6	4	14	-4	0	/
COC(=O)Nc1ccc(S(=O)(=O)NNC(=O)c2c(O)c3ccccc3n(C)c2=O)cc1	7	41*	-11	-8	11	0	0
COc1ccc(/C=C/C(=O)Nc2ccccc2C(=O)N2CCCC2)cc1	/	-9	42	-12	-42	/	/
COc1ccc(Br)cc1CNC(=O)CN1C(=O)C(c2ccccc2)Oc2cccnc21 (stereo not given)	-2	27*	40	-5	-40	1	1
COc1ccc2c(c1)c(CC(=O)Nc1ccc(C)cc1)c(C)n2C(=O)c1ccc(Cl)cc1	/	21*	-3	-7	3	/	3
COCCCn1c(C(=O)NCCC2=CCCCC2)cc2c(=O)n3cccc(C)c3nc21	13	4	-20	-40	20	0	/
CCOc1ccc(-c2c(C(=O)N/N=C/c3cccc(Br)c3)nnn2-c2nonc2N)cc1	0	55*	49	-9	-49	0	1
CC(C)C[C@@H](CN1CCCC1CN1C(=S)NC[C@@H]1Cc1ccc(O)cc1)N1C[C@H](Cc2ccccc2)N(CCc2ccccc2)C1=S (stereo not given in full)	4	61*	-5	-5	5	0	6
CC(C)(C)c1cc(C(=O)N/N=C/c2cc3c(cc2Br)OCO3)n[nH]1	-16	27*	77*	-11	-77	0	4
CO[C@@H]1CN(C)C(=O)c2ccc(NC(=O)Nc3ccccc3F)cc2OC[C@@H](C)N(CC2CC2)C[C@H]1C	0	/	/	/	/	0	/
Cn1c(/C(C#N)=C/Nc2ccccn2)nc2ccccc21	/	1	23	-3	-23	/	/
O=C(/C=C/c1ccc(F)cc1)NC(=S)NNC(=O)c1cnccn1	-49	-14	13	2	-13	1	/
COc1ccccc1C(=O)n1nc(-c2ccccc2)nc1NCc1ccco1	/	-12	25	-16	-25	/	/
Nc1cc(N)c2c(c1)C(=O)c1ccccc1-2	-8	-4	8	-16	-8	0	/
COc1ccc(C(=O)N/C(=C\c2ccc(-c3cccc([N+](=O)[O-])c3)o2)C(=O)NCCCN2CCOCC2)cc1	-7	/	/	/	/	0	/
O=C(CSCc1cccc(Br)c1)N=Nc1c(O)[nH]c2ccccc12	/	-3	-34	5	34	/	/
C[C@H]1CN([C@@H](C)CO)C(=O)c2cccc(NC(=O)Nc3ccc(C(F)(F)F)cc3)c2O[C@@H]1CN(C)S(=O)(=O)c1ccccc1	-2	29*	-5	3	5	-1	4
SMILES	rRNA inh HTS	dFosB act-1	SR-BI HDL uptake	PvdQ acylase	SR-BI uptake up	XiGFP reactiv	dFosB act-2
Cc1cc(=O)oc2cc(NC(=O)CCOc3ccccc3)ccc12	8	21*	/	-16	/	0	2
CCc1cc2cc3c(cc2nc1SCC(=O)Nc1c[nH]c(=O)[nH]c1=O)OCO3	5	70*	/	-10	/	0	-6
CC(C)C[C@H](NC(=O)Nc1cccc(Cl)c1)C(=O)O	/	3	-15	2	15	/	/
CN(CC(=O)Nc1cccc(Cl)c1)S(=O)(=O)c1ccc2c(c1)n(C)c(=O)c(=O)n2C	10	46*	8	4	-8	0	0
O=C(CN(Cc1ccc(Cl)cc1)C(=O)CN1C(=O)COc2ccccc21)NC1CCCC1	7	29*	/	-4	/	0	8
C[C@@H]1CCCCO[C@H](CN(C)S(=O)(=O)c2cccs2)[C@@H](C)CN([C@@H](C)CO)C(=O)c2cc(NC(=O)Cc3ccccc3)ccc2O1	-2	/	/	/	/	0	/
Nn1c(SCC(=O)Nc2ccc3c(c2)OCO3)nnc1-c1ccc(Cl)cc1	/	64*	-24	-9	24	/	2
COc1ccc(NC(=O)Cn2cc(C(=O)c3ccco3)c3ccccc32)cc1	/	45*	-10	10	10	/	2
CC[C@@H](CCC=C(C)C)C(=O)N(Cc1ccccc1)c1ccccc1	-2	-3	-9	-13	9	0	/
CC1(C)CC(N=c2cc(-c3ccccc3)oc3ccc(Cl)cc23)CC(C)(C)N1	-58	40*	19	3	-19	0	-3
CC(C)C(=O)Nc1ccc2c(c1)C(=O)N(C)[C@@H]1CC[C@@H](CC(=O)NCc3cccc(F)c3)O[C@H]1CO2	2	/	/	/	/	0	/
CNc1nc(N/N=C/c2ccc([N+](=O)[O-])cc2)nc(Nc2ccccc2)n1	-40*	41*	51	-2	-51	0	-9
Cc1csc(NC(=O)COc2ccc3c(C)cc(=O)oc3c2)n1	14	54*	11	-12	-11	/	4
O=C(Nc1cnc2ccccn2c1=O)c1ccc(Cl)cc1Cl	-4	19*	1	-1	-1	0	5
Cn1c2ccccc2c2cc([N+](=O)[O-])ccc21	8	-1	13	-8	-13	0	/
O=C(O)c1ccc(N/N=C/c2ccc(-c3cc(Cl)ccc3Cl)o2)cc1	-6	-9	-42	-10	42	0	/
